Experimental findings from ChEMBL document CHEMBL1154265, “Alkaloids from the leaves of Daphniphyllum subverticillatum” (J Nat Prod, 2009) are described below.

Molecules are shown by their SMILES. The source made the active and inactive calls. The rule behind the calls is not given here.

One data set deals with HL-60. Kind of data set: Cytotoxicity against human HL60 cells after 72 hrs by MTT assay. Format: functional, cell-based. The method in brief:
(§1)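 MTT read-out on HL-60 and P-388 cells, run to earlier published protocols, with pseudolaric acid B as the positive control; IC50 values reported.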

The next data set concerns Bel-7402. Kind of data set: Cytotoxicity against human Bel7402 cells after 72 hrs by sulforhodamine B assay. Format: functional, cell-based. In outline: (§2)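 SRB staining on A-549, BEL-7402 and HMEC (human microvascular endothelial) cells, run to earlier published protocols, with pseudolaric acid B as the positive control; IC50 values reported.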
The test system of a further data set is P388. Kind of data set: Cytotoxicity against mouse P388 cells after 72 hrs by MTT assay. Format: functional, cell-based. The method in brief:
as §1
On the technique in general: Tetrazolium dyes change colour on reduction, which living cells bring about.

A further data set concerns HMEC. Nature of the data set: Cytotoxicity against human HMEC cells after 72 hrs by sulforhodamine B assay. Type of data set: cell-based. The conditions noted are these: for Activity: human, hmec. The method in brief: as §2
Background: Sulforhodamine B stains cellular protein and so reports cell mass.

For another data set, the system named is A549. Kind of data set: Cytotoxicity against human A549 cells after 72 hrs by sulforhodamine B assay. Type of data set: functional, cell-based. In outline:
as §2

Consider `CC[C@@]1(O)CC[C@@]2(CO1)[C@H]1CCC3=C4[C@H](C[C@@H]3O)[C@H](C(=O)OC)C[C@@]42CN(C)C1`, for which the outcome with HL-60, in the data set on Bel-7402, with P388 and with A549 was inactive. For the same compound, the Activity entry in the data set on HMEC is “Non-toxic”.

Regarding `COC(=O)CC[C@]12C3=CCC[C@@H]3CC[C@@H]3C=N[C@@H]1[C@@H](C(C)C)CC[C@@]32C` [DAPHNEZOMINE L METHYL ESTER], the result in the data set with HL-60, in the data set with Bel-7402, in the data set on P388 and in the data set with A549 was inactive. Besides, the Activity entry in the data set on HMEC was “Non-toxic”.

Turning to `CC(=O)O[C@@H]1CC[C@@]2(C)O[C@@H](O)[C@@]1(C)C2CC[C@@]12[C@@H]3NC4C(CC[C@@]45CCC[C@H]51)[C@]2(C)CC[C@@H]3C(C)C` (stereo not given in full) [DAPHNILONGERIDINE], the IC50 (usually the concentration that gives 50% inhibition) in the data set with HL-60 (HL-60, 72 h) turned out to be 9.5 µM; in the data set with Bel-7402 (Bel-7402, 72 h), 9.7 µM; in the data set on P388 (P388, 72 h), 2.4 µM; with HMEC (Homo sapiens, HMEC), 2.7 µM. Besides, the result with A549 was inactive.

With `CC(C)[C@H]1CC[C@@]2(C)[C@@H]3C[C@@H](O)[C@]45CCC[C@H]4[C@@]2(CCC(=O)[C@]2(C)CO[C@]4(C)CCC2O4)[C@@H]1N5C3` [HYDROXYCODAPHNIPHYLLINE], the outcome in the data set on HL-60, in the data set on Bel-7402, in the data set with P388 and in the data set on A549 was inactive. Besides, the Activity result in the data set with HMEC was “Non-toxic”.

In the case of `COC(=O)[C@@H]1C[C@@]23C(=O)[C@@H]4C[C@H]5N(C[C@@H](CCC6=C2[C@@H]1CC6)[C@]53COC(C)=O)C[C@H]4C` [SUBDAPHNIDINE A], the outcome in the data set on HL-60, in the data set on Bel-7402, in the data set with P388 and in the data set on A549 was inactive. Further, in the data set on HMEC, the Activity entry is listed as “Non-toxic”.
